Assay results taken from ChEMBL document CHEMBL4118073, “Evaluation of the antidepressant therapeutic potential of isocyanine and pseudoisocyanine analogues of the organic cation decynium-22” (Eur J Med Chem, 2017).

Key:
[1] = biological target: T1, Alpha-1 adrenergic receptor (Mus musculus, UniProt P97714+P97717+P97718); assay: Displacement of [3H]prazosin from alpha1 adrenoceptor in C57BL/6 mouse hippocampal homogenates after 40 mins by liquid scintillation counting method
T1 sequence (P97714 whole entry): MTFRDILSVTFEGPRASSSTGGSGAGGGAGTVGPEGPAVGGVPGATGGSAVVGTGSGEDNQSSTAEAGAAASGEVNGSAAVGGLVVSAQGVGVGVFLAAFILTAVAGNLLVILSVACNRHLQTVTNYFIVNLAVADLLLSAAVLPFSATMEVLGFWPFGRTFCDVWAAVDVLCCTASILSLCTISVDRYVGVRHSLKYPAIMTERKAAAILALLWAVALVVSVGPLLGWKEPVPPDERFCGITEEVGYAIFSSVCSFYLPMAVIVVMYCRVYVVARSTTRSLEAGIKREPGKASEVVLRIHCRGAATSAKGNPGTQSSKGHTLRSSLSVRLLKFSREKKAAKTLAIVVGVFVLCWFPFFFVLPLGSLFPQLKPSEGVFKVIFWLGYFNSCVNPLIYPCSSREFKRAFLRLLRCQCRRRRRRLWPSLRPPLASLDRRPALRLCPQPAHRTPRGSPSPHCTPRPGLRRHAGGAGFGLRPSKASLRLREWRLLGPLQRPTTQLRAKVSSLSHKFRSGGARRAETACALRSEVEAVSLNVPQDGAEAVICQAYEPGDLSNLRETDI
T1 sequence (P97717 whole entry): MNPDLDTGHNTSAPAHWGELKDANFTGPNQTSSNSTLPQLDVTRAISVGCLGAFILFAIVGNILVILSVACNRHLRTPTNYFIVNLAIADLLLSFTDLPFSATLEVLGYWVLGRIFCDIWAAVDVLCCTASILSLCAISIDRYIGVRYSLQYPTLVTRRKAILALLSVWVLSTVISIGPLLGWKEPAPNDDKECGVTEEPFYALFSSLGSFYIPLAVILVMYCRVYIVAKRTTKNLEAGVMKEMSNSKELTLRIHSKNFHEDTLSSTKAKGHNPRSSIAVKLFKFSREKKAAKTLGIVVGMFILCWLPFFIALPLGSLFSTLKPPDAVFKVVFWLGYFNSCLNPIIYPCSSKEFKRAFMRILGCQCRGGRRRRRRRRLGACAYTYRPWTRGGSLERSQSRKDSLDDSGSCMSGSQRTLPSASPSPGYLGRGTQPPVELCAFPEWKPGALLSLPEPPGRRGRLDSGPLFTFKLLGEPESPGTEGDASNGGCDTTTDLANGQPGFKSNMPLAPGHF
T1 sequence (P97718 whole entry): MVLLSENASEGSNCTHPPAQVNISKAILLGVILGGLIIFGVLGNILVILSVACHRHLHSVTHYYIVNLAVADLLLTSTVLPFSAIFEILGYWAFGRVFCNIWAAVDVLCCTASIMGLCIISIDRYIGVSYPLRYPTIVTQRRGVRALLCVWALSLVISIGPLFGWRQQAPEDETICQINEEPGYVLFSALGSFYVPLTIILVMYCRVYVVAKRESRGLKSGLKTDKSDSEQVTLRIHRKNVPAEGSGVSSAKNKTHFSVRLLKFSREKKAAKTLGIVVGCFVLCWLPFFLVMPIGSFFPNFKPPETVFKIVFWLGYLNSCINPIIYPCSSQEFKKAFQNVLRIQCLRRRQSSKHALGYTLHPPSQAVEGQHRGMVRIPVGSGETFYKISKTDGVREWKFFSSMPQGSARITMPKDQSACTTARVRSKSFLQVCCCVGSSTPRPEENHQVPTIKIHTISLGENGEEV
Method in brief: (§1)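 Mouse hippocampal homogenate incubated with 1.5 nM [³H]prazosin and competing ligand across a concentration series. Bound radioligand was expressed as displacement relative to control. IC₅₀ was obtained from non-linear regression fitting of concentration-effect curves, and curve fits were compared with tamsulosin.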

[2] = test system: Mus musculus; assay: Anti-depressant-like activity in mouse assessed as time spent immobile at 0.1 mg/kg, ip administered 60 mins prior to testing measured for 6 mins by tail suspension test (reference value: 186.9 +/- 13.2 secs); format: functional
[3] = test system: Mus musculus; assay: Anti-depressant-like activity in mouse assessed as time spent immobile at 1 mg/kg, ip administered 60 mins prior to testing measured for 6 mins by tail suspension test (reference value: 186.9 +/- 13.2 secs); format: functional
[4] = test system: Mus musculus; assay: Anti-depressant-like activity in mouse assessed as time spent immobile at 3.2 mg/kg, ip administered 60 mins prior to testing measured for 6 mins by tail suspension test (reference value: 186.9 +/- 13.2 secs); format: functional
[5] = test system: Mus musculus; assay: Toxicity in mouse assessed as suppression of locomotion at 1 mg/kg, ip measured for 5 mins; format: organism-based; settings: in vivo
[6] = test system: Mus musculus; assay: Toxicity in mouse assessed as suppression of locomotion at 10 mg/kg, ip measured for 5 mins; format: organism-based; settings: in vivo
[7] = test system: Mus musculus; assay: Toxicity in mouse assessed as suppression of locomotion at 0.1 mg/kg, ip measured for 5 mins; format: organism-based; settings: in vivo
[8] = biological target: T2, alpha1 adrenoceptor (Mus musculus, UniProt P97714+P97717+P97718); assay: Displacement of [3H]prazosin from alpha1 adrenoceptor in C57BL/6 mouse hippocampal homogenates assessed as remaining receptor bound [3H]prazosin levels at 0.001 uM after 40 mins by liquid scintillation counting method relative to control; settings: probe [3H]prazosin, read-out: Activity; method in brief: as §1
T2 sequence (P97714 whole entry): T1 sequence (P97714 whole entry)
T2 sequence (P97717 whole entry): T1 sequence (P97717 whole entry)
T2 sequence (P97718 whole entry): T1 sequence (P97718 whole entry)

[9] = biological target: T2, alpha1 adrenoceptor; assay: Displacement of [3H]prazosin from alpha1 adrenoceptor in C57BL/6 mouse hippocampal homogenates assessed as remaining receptor bound [3H]prazosin levels at 0.01 uM after 40 mins by liquid scintillation counting method relative to control; settings: probe [3H]prazosin, read-out: Activity; method in brief: as §1
[10] = biological target: T2, alpha1 adrenoceptor; assay: Displacement of [3H]prazosin from alpha1 adrenoceptor in C57BL/6 mouse hippocampal homogenates assessed as remaining receptor bound [3H]prazosin levels at 0.1 uM after 40 mins by liquid scintillation counting method relative to control; settings: probe [3H]prazosin, read-out: Activity; method in brief: as §1
[11] = biological target: T2, alpha1 adrenoceptor; assay: Displacement of [3H]prazosin from alpha1 adrenoceptor in C57BL/6 mouse hippocampal homogenates assessed as remaining receptor bound [3H]prazosin levels at 1 uM after 40 mins by liquid scintillation counting method relative to control; settings: probe [3H]prazosin, read-out: Activity; method in brief: as §1
[12] = biological target: T2, alpha1 adrenoceptor; assay: Displacement of [3H]prazosin from alpha1 adrenoceptor in C57BL/6 mouse hippocampal homogenates assessed as remaining receptor bound [3H]prazosin levels at 10 uM after 40 mins by liquid scintillation counting method relative to control; settings: probe [3H]prazosin, read-out: Activity; method in brief: as §1
[13] = biological target: T2, alpha1 adrenoceptor; assay: Displacement of [3H]prazosin from alpha1 adrenoceptor in C57BL/6 mouse hippocampal homogenates assessed as remaining receptor bound [3H]prazosin levels at 100 uM after 40 mins by liquid scintillation counting method relative to control; settings: probe [3H]prazosin, read-out: Activity; method in brief: as §1
[14] = test system: Mus musculus; assay: Toxicity in mouse assessed as mortality at 10 mg/kg, ip measured for 5 mins; format: organism-based; settings: in vivo
Method in brief: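 Mice were given an intraperitoneal injection of the compound, with D-22 dosed over 0.01–10.0 mg/kg and analogues at equivalent doses. Each mouse was placed at once in an infrared beam-break activity chamber. Beam breaks were counted per 5 min period over a four-hour session, and deaths at the 10 mg/kg dose were recorded in the locomotor dose groups.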

[15] = biological target: T2, alpha1 adrenoceptor; assay: Displacement of [3H]prazosin from alpha1 adrenoceptor in C57BL/6 mouse hippocampal homogenates assessed as remaining receptor bound [3H]prazosin levels at 0.0001 uM after 40 mins by liquid scintillation counting method relative to control; settings: probe [3H]prazosin, read-out: Activity; method in brief: as §1
[16] = biological target: T2, alpha1 adrenoceptor; assay: Displacement of [3H]prazosin from alpha1 adrenoceptor in C57BL/6 mouse hippocampal homogenates assessed as remaining receptor bound [3H]prazosin levels at 0.003 uM after 40 mins by liquid scintillation counting method relative to control; settings: probe [3H]prazosin, read-out: Activity; method in brief: as §1
[17] = biological target: T2, alpha1 adrenoceptor; assay: Displacement of [3H]prazosin from alpha1 adrenoceptor in C57BL/6 mouse hippocampal homogenates assessed as remaining receptor bound [3H]prazosin levels at 0.03 uM after 40 mins by liquid scintillation counting method relative to control; settings: probe [3H]prazosin, read-out: Activity; method in brief: as §1
[18] = biological target: T2, alpha1 adrenoceptor; assay: Displacement of [3H]prazosin from alpha1 adrenoceptor in C57BL/6 mouse hippocampal homogenates assessed as remaining receptor bound [3H]prazosin levels at 0.3 uM after 40 mins by liquid scintillation counting method relative to control; settings: probe [3H]prazosin, read-out: Activity; method in brief: as §1
[19] = biological target: T2, alpha1 adrenoceptor; assay: Displacement of [3H]prazosin from alpha1 adrenoceptor in C57BL/6 mouse hippocampal homogenates assessed as remaining receptor bound [3H]prazosin levels at 3 uM after 40 mins by liquid scintillation counting method relative to control; settings: probe [3H]prazosin, read-out: Activity; method in brief: as §1
[20] = biological target: T2, alpha1 adrenoceptor; assay: Displacement of [3H]prazosin from alpha1 adrenoceptor in C57BL/6 mouse hippocampal homogenates assessed as remaining receptor bound [3H]prazosin levels at 30 uM after 40 mins by liquid scintillation counting method relative to control; settings: probe [3H]prazosin, read-out: Activity; method in brief: as §1

IC50 [1] | activity at 40 min, 0.0001 µM [15] | activity at 40 min, 0.003 µM [16] | activity at 40 min, 0.03 µM [17] | activity at 40 min, 0.3 µM [18] | activity at 40 min, 3 µM [19] | activity at 40 min, 30 µM [20] | SMILES | Time [2] | Time [3] | Time [4] | Activity [5] | Activity [6] | Activity [7] | activity at 40 min, 0.001 µM [8] | activity at 40 min, 0.01 µM [9] | activity at 40 min, 0.1 µM [10] | activity at 40 min, 1 µM [11] | activity at 40 min, 10 µM [12] | activity at 40 min, 100 µM [13] | Activity [14]
348 nM |  |  |  |  |  |  | CCN1/C(=C/c2ccc3cc(F)ccc3[n+]2CC)C=Cc2ccccc21.[I-] | 185.5 s | 198.1 s | 113.5 s | Non-Toxic | Toxic | Non-Toxic |  |  |  |  |  |  | 
577 nM |  |  |  |  |  |  | CCN1/C(=C/c2ccc3cc(Cl)ccc3[n+]2CC)C=Cc2ccccc21.[I-] | 189.2 s | 189.3 s | 140.4 s | Non-Toxic | Toxic | Non-Toxic |  |  |  |  |  |  | 
 |  |  |  |  |  |  | CCN1/C(=C/c2ccc3cc(OC)ccc3[n+]2CC)C=Cc2ccccc21.[I-] | 167.2 s | 135.7 s | 203.1 s | Non-Toxic | Toxic | Non-Toxic | 100% | 97% | 81% | 23% | 1.7% | 1.3% | Toxic
 |  |  |  |  |  |  | CCN1/C(=C/c2ccc3cc(Br)ccc3[n+]2CC)C=Cc2ccccc21.[I-] | 171.3 s | 190 s | 179 s | Non-Toxic | Toxic | Non-Toxic | 100% | 102% | 67.7% | 43.3% | 1.3% | 0% | Toxic
 |  |  |  |  |  |  | CN1/C(=C\c2cc[n+](C)c3ccccc23)C=Cc2ccccc21.O=C([O-])C(F)(F)F | 200.8 s | 165.3 s | 150 s | Non-Toxic | Toxic | Non-Toxic |  |  |  |  |  |  | Toxic
711 nM | 100% | 130% | 119% | 94% | 52% | -3% | CCN1/C(=C/c2ccc3cc(I)ccc3[n+]2CC)C=Cc2ccccc21.[I-] | 183 s | 184.5 s | 167.6 s | Non-Toxic | Non-Toxic | Non-Toxic | 111% | 98.3% | 96% | 39.3% | -2.8% | 12.3% | 
60 nM | 100% | 84% |  | 8% |  | -5% | CCN1/C(=C/c2ccc3ccccc3[n+]2CC)C=Cc2ccccc21.[I-] |  | 185.8 s | 149.3 s | Toxic |  | Non-Toxic | 92.8% | 81.2% | 44.6% | 16.6% | 12.6% | 13.3% | 
 |  |  |  |  |  |  | Cc1ccnc2ccccc12 |  |  |  |  |  |  | 100% | 26.3% | 2.7% | 8.3% | 3% | 0% | 
1.8 nM |  |  |  |  |  |  | CCOc1ccccc1OCCN[C@H](C)Cc1ccc(OC)c(S(N)(=O)=O)c1 [TAMSULOSIN] |  |  |  |  |  |  |  |  |  |  |  |  | 

SMILES | IC50 [1] | activity at 40 min, 0.0001 µM [15] | activity at 40 min, 0.003 µM [16] | activity at 40 min, 0.03 µM [17] | activity at 40 min, 0.3 µM [18] | activity at 40 min, 3 µM [19] | activity at 40 min, 30 µM [20] | Time [2] | Time [3] | Time [4] | Activity [5] | Activity [6] | Activity [7] | activity at 40 min, 0.001 µM [8] | activity at 40 min, 0.01 µM [9] | activity at 40 min, 0.1 µM [10] | activity at 40 min, 1 µM [11] | activity at 40 min, 10 µM [12] | activity at 40 min, 100 µM [13] | Activity [14]
CC(C)[n+]1ccc(/C=C2/C=Cc3ccccc3N2C)c2ccccc21.O=C([O-])C(F)(F)F | 1066 nM | 100% |  |  |  |  |  | 198.3 s | 152.8 s | 170.3 s | Non-Toxic | Toxic | Non-Toxic | 100% | 97.3% | 89.7% | 52.3% | 6.7% | 3.3% | 
